# Laboratory results from ChEMBL document CHEMBL3259802, “Anticonvulsant evaluation of clubbed indole-1,2,4-triazine derivatives: a synthetic approach” (Eur J Med Chem, 2014).
# Calls of active or inactive are those of the source. The rule behind the calls is not given here.
# Assays:
# [1] = Neurotoxicity in ip dosed Swiss albino mouse measured during phase 2 trials by rotarod test; assay type: toxicity, organism-based; conditions: in vivo
# Summary of the method: (§1)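 Phase II quantitation: groups of six mice given a range of i.p. doses until at least three points fell within 10–90% seizure protection (MES or scPTZ) or rotarod neurotoxicity, tested at time of peak effect.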
# Rattus norvegicus [2] = organism: Rattus norvegicus; test: Displacement of [3H]BTX-B from neurotoxin site 2 of voltage-gated sodium channel in rat cerebral cortex synaptoneurosomes at 100 uM by scintillation counting analysis; assay type: tissue-based
# Mus musculus [3] = test: Neurotoxicity in Swiss albino mouse assessed as minimal motor impairment at 100 mg/kg, ip after 0.5 hrs by rotarod test; assay type: toxicity, organism-based; set-up: dose 100 mg/kg, route intraperitoneal; conditions: in vivo
# Summary of the method: (§2)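 Rotarod minimal motor impairment: mice trained on 3.2 cm rod at 10 rpm; i.p. doses of 30, 100 and 300 mg/kg, four mice each, tested at 0.5 h and 4 h. Neurotoxicity = failure to stay on rod at least 1 min in each of three trials.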
# Mus musculus [4] = test: Neurotoxicity in Swiss albino mouse assessed as minimal motor impairment at 100 mg/kg, ip after 4 hrs by rotarod test; assay type: toxicity, organism-based; set-up: dose 100 mg/kg, route intraperitoneal; conditions: in vivo; summary of the method: as §2
# Mus musculus [5] = test: Anticonvulsant activity in Swiss albino mouse assessed as protection against maximal electroshock-induced seizures at 30 mg/kg, po administered 60 mins prior to maximal electroshock exposure by MES test; assay type: functional
# Mus musculus [6] = test: Anticonvulsant activity in ip dosed Swiss albino mouse assessed as protection against maximal electroshock-induced tonic-clonic seizure spread measured after 0.5 hrs by MES test; assay type: functional; conditions: read-out: MED
# Summary of the method: (§3)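 Swiss albino mice pre-screened 24 h earlier with 50 mA, 60 Hz, 0.2 s corneal shock; saline drop in eyes. Compounds in 0.5% sodium carboxymethylcellulose given i.p. at 30, 100 and 300 mg/kg; MES applied after 0.5 h and 4 h. Protection = abolition of hind limb tonic extensor component in half or more of four mice.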
# Mus musculus [7] = test: Anticonvulsant activity in Swiss albino mouse assessed as decrease in time duration of hind limb tonic extenstion at 30 mg/kg, po administered 60 mins prior to maximal electroshock exposure by MES test; assay type: functional, organism-based; set-up: dose 30 mg/kg; conditions: Hindlimb
# [8] = Displacement of [3H]BTX-B from neurotoxin site 2 of voltage-gated sodium channel in rat cerebral cortex synaptoneurosomes by scintillation counting analysis; assay type: tissue-based
# Mus musculus [9] = test: Neurotoxicity in Swiss albino mouse assessed as motor impairment at 100 mg/kg, po by rotarod test; assay type: toxicity, organism-based; set-up: dose 100 mg/kg, route oral; conditions: in vivo
# Summary of the method: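 Mice trained on rotarod (3.2 cm, 10 rpm) received 100 mg/kg orally in 0.5% sodium carboxymethylcellulose; neurotoxicity scored as percentage of animals failing to keep equilibrium on rod for 60 s.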
# Mus musculus [10] = test: Anticonvulsant activity in ip dosed Swiss albino mouse assessed as protection against maximal electroshock-induced tonic-clonic seizure spread measured after 4 hrs by MES test; assay type: functional; conditions: read-out: MED; summary of the method: as §3
# Mus musculus [11] = test: Neurotoxicity in Swiss albino mouse assessed as minimal motor impairment at 300 mg/kg, ip after 4 hrs by rotarod test; assay type: toxicity, organism-based; set-up: dose 300 mg/kg, route intraperitoneal; conditions: in vivo; summary of the method: as §2
# Mus musculus [12] = test: Neurotoxicity in Swiss albino mouse assessed as minimal motor impairment at 300 mg/kg, ip after 0.5 hrs by rotarod test; assay type: toxicity, organism-based; set-up: dose 300 mg/kg, route intraperitoneal; conditions: in vivo; summary of the method: as §2
# Rattus norvegicus [13] = test: Increase in GABA level in Wistar rat whole brain at 100 mg/kg, ip after 2 hrs measured per 100 mg of tissue (reference value: 46.8 +/- 6.03 ug); assay type: functional; conditions: route intraperitoneal
# Summary of the method: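 Adult Wistar rats, six per group, given 100 mg/kg i.p. (clobazam 30 mg/kg p.o. reference); decapitated 2 h later, whole brains put into ice-cold 80% ethanol and GABA determined enzymatically in tissue extracts. Mean ± SEM; Student's t test versus control.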
# Mus musculus [14] = test: Anticonvulsant activity in ip dosed Swiss albino mouse assessed as protection against pentylenetetrazole-induced seizures after 4 hrs; assay type: functional; conditions: read-out: MED
# Summary of the method: (§4)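 Compounds in 0.5% sodium carboxymethylcellulose injected i.p. at 30, 100, 300 mg/kg (four mice per dose); at 0.5 h or 4 h, pentylenetetrazol 70 mg/kg given s.c. as 0.5% solution in posterior midline. Observation 30 min; absence of clonic spasm in half or more of animals scored as protection.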
# Mus musculus [15] = test: Anticonvulsant activity in ip dosed Swiss albino mouse assessed as protection against maximal electroshock-induced seizure measured at the time of peak effect during phase 2 trials by MES test; assay type: functional; summary of the method: as §1
# Mus musculus [16] = test: Anticonvulsant activity in ip dosed Swiss albino mouse assessed as protection against pentylenetetrazole-induced seizures after 0.5 hrs; assay type: functional; conditions: read-out: MED; summary of the method: as §4
# Mus musculus [17] = test: Anticonvulsant activity in Swiss albino mouse assessed as protection against maximal electroshock-induced seizures at 100 mg/kg, po administered 60 mins prior to maximal electroshock exposure by MES test; assay type: functional
# Summary of the method: (§5)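 Mice (n=6/group) dosed orally at 100 mg/kg in 0.5% sodium carboxymethylcellulose 60 min before maximal electroshock (150 mA, 0.2 s, corneal electrodes). Duration of hind limb tonic extension noted; abolition scored as protection (% protected). Vehicle controls; mean ± SEM, one-way ANOVA followed by Dunnett's method.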
# Rattus norvegicus [18] = test: Increase in GABA level in Wistar rat whole brain at 30 mg/kg, po for 7 days measured at 4 hrs after last drug dose per 100 mg of tissue (reference value: 49.2 +/- 3.01 ug); assay type: functional
# Mus musculus [19] = test: Anticonvulsant activity in Swiss albino mouse assessed as time duration of hind limb tonic extenstion at 100 mg/kg, po administered 60 mins prior to maximal electroshock exposure by MES test (reference value: 16.20 +/- 0.50 secs); assay type: functional, Hindlimb; summary of the method: as §5
# Mus musculus [20] = test: Anticonvulsant activity in Swiss albino mouse assessed as seizure latency to onset of clonus at 100 mg/kg, po administered 60 mins prior to pentylenetetrazole challenge (reference value: 1.54 +/- 0.90 mins); assay type: functional
# Mus musculus [21] = test: Anticonvulsant activity in Swiss albino mouse assessed as protection against PTZ-induced seizure at 100 mg/kg, po administered 60 mins prior to pentylenetetrazole challenge; assay type: functional
# Mus musculus [22] = organism: Mus musculus; test: Protective index, ratio of TD50 for Swiss albino mouse to ED50 for anticonvulsant activity in PTZ-treated Swiss albino mouse
# Mus musculus [23] = test: Anticonvulsant activity in ip dosed Swiss albino mouse assessed as protection against pentylenetetrazole-induced seizure measured at the time of peak effect during phase 2 trials; assay type: functional; summary of the method: as §1
# Rattus norvegicus [24] = test: Increase in GABA level in Wistar rat whole brain at 30 mg/kg, po after 2 hrs measured per 100 mg of tissue (reference value: 46.8 +/- 6.03 ug); assay type: functional
# Mus musculus [25] = test: Anticonvulsant activity in Swiss albino mouse assessed as protection against pentylenetetrazole-induced seizures at 300 mg/kg, ip after 0.5 hrs; assay type: functional, organism-based; set-up: dose 300 mg/kg; summary of the method: as §4
# Mus musculus [26] = test: Anticonvulsant activity in Swiss albino mouse assessed as protection against maximal electroshock-induced tonic-clonic seizure spread measured at 300 mg/kg, ip after 0.5 hrs by MES test; assay type: functional, organism-based; set-up: dose 300 mg/kg
# Summary of the method: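 Groups of four mice, screened 24 h beforehand with corneal shock (50 mA, 60 Hz, 0.2 s), saline drop in each eye. Test doses of 30, 100 or 300 mg/kg ip were suspended in 0.5% sodium carboxymethylcellulose. The shock was applied 0.5 h and 4.0 h after dosing. Protection: abolition of hind-limb tonic extension in half or more of the animals.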
# Mus musculus [27] = test: Anticonvulsant activity in Swiss albino mouse assessed as protection against maximal electroshock-induced tonic-clonic seizure spread measured at 300 mg/kg, ip after 4 hrs by MES test; assay type: functional, organism-based; set-up: dose 300 mg/kg; summary of the method: as §3
# Mus musculus [28] = test: Anticonvulsant activity in Swiss albino mouse assessed as protection against PTZ-induced seizure at 200 mg/kg, po administered 60 mins prior to pentylenetetrazole challenge; assay type: functional
compound,measurement,setting,value
NC1NC(=S)NN=C1n1c(-c2ccccc2)c(S(N)(=O)=O)c2cc(F)ccc21 (configuration not stated),TD50,[1],225 mg/kg
NC1NC(=S)NN=C1n1c(-c2ccccc2)c(C(=O)O)c2cc(C(F)(F)F)ccc21 (configuration not stated),TD50,[1],100 mg/kg
NC1NC(=S)NN=C1n1c(-c2ccccc2)c(C(=O)O)c2cc([N+](=O)[O-])ccc21 (configuration not stated),TD50,[1],180 mg/kg
O=C1NC(=O)C(c2ccccc2)(c2ccccc2)N1 [PHENYTOIN],inhibition,Rattus norvegicus [2],49.6%
same,Activity,Mus musculus [3],Non-toxic
same,Activity,Mus musculus [4],Non-toxic
same,Activity,Mus musculus [5],100%
same,minimal effective dose,Mus musculus [6],30 mg/kg
same,inhibition,Mus musculus [7],Active
same,IC50,[8],126 µM
same,Activity,Mus musculus [9],Non-toxic
same,minimal effective dose,Mus musculus [10],30 mg/kg
NC(=O)c1c(-c2ccccc2)n(C2=NNC(=S)NC2N)c2ccc([N+](=O)[O-])cc12 (configuration not stated),Activity,Mus musculus [11],Non-toxic
same,Activity,Mus musculus [12],Non-toxic
same,Activity,Rattus norvegicus [13],85.4 µg
same,minimal effective dose,Mus musculus [14],300 mg/kg
same,TD50,[1],125 mg/kg
same,ED50,Mus musculus [15],24 mg/kg
same,minimal effective dose,Mus musculus [6],30 mg/kg
same,minimal effective dose,Mus musculus [16],300 mg/kg
same,Activity,Mus musculus [17],50%
same,Activity,Rattus norvegicus [18],88.4 µg
same,Activity,Mus musculus [9],Non-toxic
same,minimal effective dose,Mus musculus [10],30 mg/kg
same,Time,Mus musculus [19],12.7 s
CC(=O)c1c(-c2ccccc2)n(C2=NNC(=S)NC2N)c2ccc(F)cc12 (configuration not stated),inhibition,Rattus norvegicus [2],50.4%
same,Activity,Mus musculus [11],Non-toxic
same,Activity,Mus musculus [12],Non-toxic
same,Activity,Rattus norvegicus [13],93.5 µg
same,minimal effective dose,Mus musculus [14],100 mg/kg
same,Time,Mus musculus [20],9.8 min
same,TD50,[1],290 mg/kg
same,ED50,Mus musculus [15],7 mg/kg
same,Activity,Mus musculus [21],83.3%
same,minimal effective dose,Mus musculus [6],30 mg/kg
same,Ratio TD50/ED50,Mus musculus [22],3.39
same,IC50,[8],108 µM
same,minimal effective dose,Mus musculus [16],100 mg/kg
same,Activity,Mus musculus [17],100%
same,Activity,Rattus norvegicus [18],110 µg
same,Activity,Mus musculus [9],Non-toxic
same,minimal effective dose,Mus musculus [10],30 mg/kg
same,Time,Mus musculus [19],5.4 s
same,ED50,Mus musculus [23],68 mg/kg
CN1C(=O)CC(=O)N(c2ccccc2)c2cc(Cl)ccc21 [CLOBAZAM],Activity,Rattus norvegicus [18],110 µg
same,Activity,Rattus norvegicus [24],101 µg
CC(=O)c1c(-c2ccccc2)n(C2=NNC(=S)NC2N)c2ccc(C(F)(F)F)cc12 (configuration not stated),Activity,Mus musculus [11],Non-toxic
same,Activity,Mus musculus [12],Non-toxic
same,Activity,Rattus norvegicus [13],75.4 µg
same,minimal effective dose,Mus musculus [14],300 mg/kg
same,TD50,[1],95 mg/kg
same,ED50,Mus musculus [15],40 mg/kg
same,minimal effective dose,Mus musculus [6],30 mg/kg
same,Activity,Mus musculus [17],33.3%
same,Activity,Rattus norvegicus [18],79.1 µg
same,Activity,Mus musculus [25],inactive
same,minimal effective dose,Mus musculus [10],30 mg/kg
same,Time,Mus musculus [19],13.5 s
CCC1(C)CC(=O)NC1=O (configuration not stated) [ETHOSUXIMIDE],Activity,Mus musculus [26],inactive
same,minimal effective dose,Mus musculus [14],300 mg/kg
same,ED50,Mus musculus [15],> 1000 mg/kg
same,minimal effective dose,Mus musculus [16],100 mg/kg
same,Activity,Mus musculus [27],inactive
same,ED50,Mus musculus [23],130 mg/kg
NC1NC(=S)NN=C1n1c(-c2ccccc2)c(S(N)(=O)=O)c2cc(Cl)ccc21 (configuration not stated),TD50,[1],185 mg/kg
CCCC(CCC)C(=O)[O-].[Na+] [VALPROATE SODIUM],Activity,Mus musculus [9],Non-toxic
same,Activity,Mus musculus [28],100%
